This is one part of a sample in which hits are shown more often than they occur.
Insulin prom act = activators of insulin promoter-driven GFP, primary screen, imaging, TRM-6 cells, eGFP reporter, cell count; plate-scaled: unstimulated 0, stimulated control 100; activation, % at 2 µM; AID 1296, 2008; 130,000 compounds, 0.81% hits;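 active means activation at 2 µM above a set limit, confirmed on inspection of the cell images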;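 further: share of cells whose green reporter signal exceeds an intensity cutoff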
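System: human fetal islet-derived TRM-6 cells with tamoxifen-inducible insulin promoter–eGFP reporter; input: seeding density of 1,000 cells per well; buffer or medium: Low-glucose (5.5 mM) medium with tamoxifen; incubation: compound exposure 48 h, 37 °C; measured by: high-content imaging of fixed cells with Hoechst nuclear stain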
* hit, by the source's call.

SMILES | Insulin prom act
COc1cccc(NC(=O)CSc2nnc(-c3ccoc3C)n2CC2CCCO2)c1 (centres undefined) | 6
CCCSc1nnc(Cn2c(=O)sc3ccccc32)n1C | -25
COc1ccccc1Nc1cc(C(=O)N2CCc3ccccc3C2)c2ccccc2n1 | 8
COCCNC(=O)CN(C(=O)c1ccc(N2CCCC2)nc1)c1ccccc1 | 773*
COC(=O)c1ccc2c(=O)n(-c3ccccc3F)c(=S)[nH]c2c1 | -100
Clc1ccccc1Cn1nnc(-c2cccs2)n1 | 569*
Cc1cc(C)c(NC(=O)CN2C(=O)NC3(CCCCC3)C2=O)c(C)c1 | -6
Cc1cc(Nc2ccccc2)n(CCO)n1 | 543*
Cc1cc(C(=O)COC(=O)Cc2n[nH]c(=O)c3ccccc23)c(C)n1-c1ccc2c(c1)OCCO2 | -6
CC1CCCC(NC(=O)CCNS(=O)(=O)c2ccc(Br)cc2)C1C (centres undefined) | 114
Cc1cc(=O)oc(C)c1C(=O)NCc1ccco1 | -9
CCCCC(=O)Nc1ccc(C(=O)Nc2ccc3c(c2)OCO3)cc1 | 475*
O=C(CCN1C(=O)/C(=C/C=C/c2ccccc2)SC1=S)Nc1cccnc1 | -5
O=C(NC1CCCCC1)C(c1ccc(F)cc1)N(Cc1ccc2c(c1)OCO2)C(=O)c1cnsn1 (centres undefined) | 226
CC1=CCC2COC(c3ccc[n+](Cc4ccccc4)c3)C1C2 (centres undefined) | -7
Cc1cc(NC(=O)C(=O)c2cn(C)c3ccccc23)no1 | -7
Cc1ccc(C(=O)NCC(=O)NCC(=O)OCC(=O)c2cccs2)cc1 | 471*
O=C(NCc1ccccc1)c1ccc(-c2ccc(F)cc2)o1 | -6
CCCN1CCC(N(C)CCc2ccc(OC)c(OC)c2)CC1 | 127*
O=C(CSc1nnc(-c2ccco2)o1)c1ccccc1Cl | 0
O=c1c(-c2nnc(SCc3ccc(Cl)c(Cl)c3)o2)cccn1Cc1ccccc1 | -4
COc1ccc(Br)cc1CNC(=O)C1CCN(S(=O)(=O)N2CCCCC2)CC1 | 169*
COc1ccc(C(=O)Nn2c(SCC(=O)c3ccc(Cl)cc3)nc3ccccc3c2=O)cc1 | -83
c1ccc(-n2ncc3c(N4CCN(CCOc5cccc6ccccc56)CC4)ncnc32)cc1 | 4
C=CCn1c(COc2cccc3ccc(C)nc23)nnc1SCC(=O)O | 450*
SMILES | Insulin prom act
CC(C)Cn1c(SCC(=O)N2CCCCC2)nc2ccccc2c1=O | 269
O=C(/C=C\c1ccc2c(c1)OCO2)Nc1nnc(SCC(=O)OCc2ccccc2)s1 | -100
COc1ccc(C(=O)OCC(=O)c2ccccc2)cc1S(=O)(=O)N1CCOCC1 | -7
CCOC(=O)CC(=O)CSc1ncnc2c1cnn2-c1ccccc1 | -100
O=C(Nc1ccccc1)c1ccc(NC2CCCCC2)c(S(=O)(=O)N2CCOCC2)c1 | 242
CC(C)CCNC(=O)NC(=O)COC(=O)C1=COCCO1 | -78
Cc1ccc(C(=O)N/C(N)=N/c2nc3ccccc3o2)cc1 | -4
O=C(O)CC(SCc1ccc(C(=O)O)o1)C(=O)O (centres undefined) | 76*
Cc1ccc(NC(=S)N/C(=N/S(=O)(=O)c2ccccc2)c2ccccc2)cc1 | -6
O=C(c1ccco1)N1CCCN(C(=O)c2ccco2)CC1 | -23
Cc1ccc(C)c(CN2C(=O)C3CCCN3c3ccc(S(=O)(=O)N4CCOCC4)cc32)c1 (centres undefined) | 3
CCCC(=O)Nc1ccc(C(=O)N2CCCC2)cc1 | -3
O=C(CSc1nnc(-c2ccco2)o1)NC1CCCCC1 | 0
CCOc1ccc(OCC)c(S(=O)(=O)NCc2cccnc2)c1 | -5
COc1c(OC(C)=O)ccc(/C=N\NC(=O)c2ccc(Br)cc2)c1[N+](=O)[O-] | 0
CCN1/C(=C/c2ccc3cc(C)ccc3[n+]2CC)Sc2cc(C)ccc21 | 614*
CC(Cc1ccccc1)C(=O)NCc1ccncc1 (centres undefined) | -5
O=C(NC(NC(=S)Nc1ccc(Cl)cc1Cl)C(Cl)(Cl)Cl)c1cccc([N+](=O)[O-])c1 (centres undefined) | -10
COC(=O)c1c(-c2cccc3ccccc23)csc1NC(=O)Cc1ccc(OC)c(OC)c1 | -2
O=C(CCc1ccc(S(=O)(=O)NCCc2ccccc2)cc1)N1CCN(Cc2ccc3c(c2)OCO3)CC1 | -6
COP(=O)(OC)c1nc(-c2ccccc2)oc1N1CCOCC1 | 6
OCCN1CCN(c2ncnc3sc(-c4ccccc4)cc23)CC1 | 0
N/C(Cc1cccs1)=N\OC(=O)COc1ccc(Cl)cc1Cl | 3
CCCOc1ccc2c(=O)c(-c3cc(C(=O)OC)oc3C)c(C)oc2c1 | -8
Cc1cc(NC(=O)COC(=O)c2oc3c(Cl)cccc3c2C)no1 | 0
SMILES | Insulin prom act
O=C(Nc1cccc2ccccc12)N1CCOCC1 | 3
COc1cc(C(=O)NCc2nnc(SCC(=O)Nc3nccs3)o2)cc(OC)c1OC | 144
COC(=O)C(CCSC)NC(=O)CNS(=O)(=O)c1ccc(Cl)cc1 (centres undefined) | 0
Cc1ccc(C(=O)NCC(=O)OCC(=O)/C=C2\N(C)c3ccccc3C2(C)C)cc1C | -7
Cc1ccc(-n2c(SCC3CCCCO3)nnc2-c2ccco2)cc1 (centres undefined) | 156
CCc1ccc(S(=O)(=O)/N=C2/C=C(Sc3ncn[nH]3)C(=O)c3ccccc32)cc1 | 169
COc1ccc(-c2cc(C(F)(F)F)nc(-n3ccnc3C)n2)cc1 | 0
COc1ccc(-c2nc(C)sc2C)cc1 | 419*
COc1cc2c(cc1OC)C1=C(C#N)CC/C(=N\S(=O)(=O)c3cccc(Cl)c3)N1CC2 | 87*
CCCn1c(SCC(=O)N2c3ccc(F)cc3CCC2C)nnc1-c1ccccn1 (centres undefined) | 305
COc1ccc(Cc2nnc(SCC(=O)c3ccc(OC)cc3)o2)cc1 | 42
O=C(CCCn1cnc([N+](=O)[O-])n1)Nc1cccc(O)c1 | 0
O=C(COc1ccc(Cl)cc1)NCc1nnc(SCC(=O)N2CCCC2)o1 | 7
CC(=O)c1cn(CC(=O)NCc2cccnc2)c2ccccc12 | 5
Cc1ccc(C(=O)OCn2ncc(Cl)c(Cl)c2=O)cc1 | 194*
CCNC(=O)C/C(C)=N/NC(=O)C(=O)Nc1ccc(CC)cc1 | -7
COC(=O)C1=C(C)Nc2nnnn2C1c1ccccc1Cl (centres undefined) | 8
O=C(CN1C(=O)C2CC=CCC2C1=O)Nc1ccc(S(=O)(=O)N2CCOCC2)cc1 (centres undefined) | -73
Cc1nnc(SCC(=O)O)s1 | 8
COc1ccc(-c2cc(CNC(=O)CN(C)Cc3ccccc3)on2)cc1 | 10
O=C(CN1CCCCC1)Nc1ccc(S(=O)(=O)N2CCOCC2)cc1 | 4
C=CCN1C=CC(=C/C=C(/C#N)C(=O)OCC)C=C1 | 163*
O=C1OC(c2ccc(F)cc2)=C/C1=C\c1ccc([N+](=O)[O-])o1 | 169
Cc1cc(C(=O)C(=O)O)c(C)n1-c1ccc(Cl)c(Cl)c1 | -5
O=C(Nc1cc(S(=O)(=O)N2CCCCC2)ccc1Cl)c1ccccc1NS(=O)(=O)c1ccc(F)cc1 | 525*
CCN(C(=O)c1cn(C)c(=O)c2cc(OC)c(OC)cc12)c1ccccc1C | -81
Cc1sc(NC(=O)c2ccccc2)c(C(=O)NCCN(C)C)c1C | -3
Cc1ccc(-n2nc(C(=O)NCc3ccc(C)o3)c3c4ccccc4n(C)c3c2=O)cc1 | 8

High-throughput results from PubChem BioAssay.
